From PubChem
Shown are actives, neighbours in structure and some others; about 3.7% of the full set was active somewhere.
KCNQ1 pot = potentiators or activators of human KCNQ1 potassium channel; 0.35% of 310,000 active; B-score at 10 µM; CHO-K1 KCNQ1, thallium flux FluxOR fluorescence; stronger effect = higher value; AID 2648;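 active = fluorescence ratio B-score, a plate-corrected score, at least three library SD, with initial intensity B-score within 5 SD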
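assay system = KCNQ1-transfected CHO-K1 cells | medium = assay buffer with matched DMSO | probe or stimulus = depolarizing K+/Tl+ stimulus, K2SO4 and Tl2SO4 each 12.5 mM in 5x stock | dosing = single dose | incubation = dye 90 min, compound 20 min, room temperature | detection = kinetic FluxOR fluorescence, 10 s baseline plus 110 s post-stimulus | evaluation = ratio B score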
Kir21 inh = blocks the mouse Kir2.1 inward-rectifier potassium channel. HEK293-Kir2.1, FluxOR thallium flux fluorescence; stronger effect = lower value. AID 1672. P35561. 0.85% of 310,000 active. B-score at 10 µM;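 active = fluorescence ratio B-score at or below minus 3 SD of library scores, with starting-brightness B-score within 2 SD, cut at about -4.2 in these data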;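 note: channel flux triggered by added potassium and thallium sulfate stimulus; B-score of peak minus minimum fluorescence over baseline after thallium stimulus; more negative B-score means stronger Kir2.1 block with less thallium influx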
KCNK3 inh = human KCNK3 channel inhibition, primary screen; O14649; CHO-KCNK3 thallium flux, FluxOR fluorescence; stronger effect = lower value; B-score at 10 µM; 0.84% of 340,000 active;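 active = B-score under library mean minus 4 SD, starting fluorescence ratio at most library mean plus 5 SD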;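 note: more negative B-score means stronger inhibition of thallium flux through KCNK3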
Target sequence (O14649 whole entry, looked up): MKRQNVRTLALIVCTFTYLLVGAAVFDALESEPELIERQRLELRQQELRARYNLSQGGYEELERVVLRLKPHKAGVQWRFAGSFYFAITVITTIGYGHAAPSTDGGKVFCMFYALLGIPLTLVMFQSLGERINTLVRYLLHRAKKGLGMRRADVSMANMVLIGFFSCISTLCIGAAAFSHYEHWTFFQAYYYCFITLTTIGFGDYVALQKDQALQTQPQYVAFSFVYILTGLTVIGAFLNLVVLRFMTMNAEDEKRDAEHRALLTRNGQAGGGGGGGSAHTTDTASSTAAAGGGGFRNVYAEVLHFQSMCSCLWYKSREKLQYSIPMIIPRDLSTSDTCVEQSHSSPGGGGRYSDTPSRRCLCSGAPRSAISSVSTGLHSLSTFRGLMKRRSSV
hERG protect = shields human hERG channel from block by proarrhythmic agents | Q12809 | CHO-hERG, FluxOR thallium flux, dofetilide IC70 present | activation (rescue from dofetilide block), less the hit threshold, % at 10 µM | 0.51% of 310,000 active;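 active = activation above the mean of controls blocked by dofetilide plus 5 SD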;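 note: thallium influx through hERG after potassium depolarization seen as dye fluorescence rise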
KCNK9 inh = inhibitors of human KCNK9 two-pore domain potassium channel; Q9NPC2; HEK293 KCNK9, FluxOR thallium flux fluorescence; stronger effect = lower value; B-score at 10 µM; 1.2% of 310,000 active;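 active = ratio B-score over 3 SD below the library mean, with starting fluorescence within 5 SD of its mean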;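 note: negative B-score means less thallium flux so channel inhibition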
KCNQ1 inh = human KCNQ1 channel inhibition | P51787 | CHO-K1 KCNQ1, FluxOR thallium flux fluorescence; stronger effect = higher value | B-score at 10 µM | 1.3% of 310,000 active | AID 2642;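 active = compounds whose thallium flux B-score, printed positive for inhibition, exceeds three library SD while starting fluorescence stays within three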;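 note: channel opened by potassium depolarization with thallium stimulus after 20 min compound exposure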
The depositor's hits bear a star; i = inactive; . = not tested or not shown.

SMILES	KCNQ1 pot	Kir21 inh	KCNK3 inh	hERG protect	KCNK9 inh	KCNQ1 inh
CC(C)c1ccccc1NC(=O)C1CCCN(C(=O)c2ccc(Cl)cc2)C1 (centres undefined)	.	.	i	.	.	.
Cc1ccc(NC(=O)c2ccccc2SCC(=O)N2CCCC2)cc1S(=O)(=O)N(C)C	i	-0.06	i	-19	i	i
COC(=O)C1=CN(Cc2ccc(OC)cc2)C=C(C(=O)OC)C1c1cccs1	i	0.01	i	-9	-6.7*	i
CC1c2cc3c(cc2CCN1C(=O)c1ccc(C(F)(F)F)cc1)OCCCO3 (centres undefined)	i	-0.96	i	-17	-6.9*	i
CC(C)(C)NC(=O)C(c1ccc(O)cc1)N(C(=O)CCC(=O)Nc1ccccn1)c1ccc(F)cc1 (centres undefined)	i	0.05	i	-3	i	i
Cc1noc(C)c1CSCC(=O)Nc1ccccc1N1CCCCC1	i	-9.9*	i	-19	i	i
N#Cc1cccc(C#N)c1Oc1ccc(N)cc1	i	-0.24	i	-4	-6.8*	i
Nc1nc2c(s1)CCc1ccccc1-2	i	-0.49	i	-2	i	i
Cc1ccc2c(c1)-c1cc(C)nn1C(c1ccc3c(c1)OCO3)N2 (centres undefined)	i	-0.43	i	-10	-7.6*	i
CCc1nnc(NC(=O)CSc2nc(-c3ccccc3)cc(-c3ccc(OC)cc3)c2C#N)s1	i	0.55	i	6.4*	i	i
CCCn1c2ccccc2c2cnn(CC(=O)N3CCN(C4CCCCC4)CC3)c(=O)c21	i	0.24	i	-5	i	i
COC(=O)c1ccc(S(=O)(=O)NCc2ccccn2)n1C	i	1.3	i	-3	i	i
CC(C)N1CC=C2C(C#N)=C(N)C(C#N)(C#N)[C@H](c3ccoc3)[C@H]2C1	i	-4.3	.	-12	i	7*
CCCOc1ccc(C(=O)Nn2c(C)nc3ccccc3c2=O)cc1	i	0.67	i	6.5*	i	i
Cc1ccc(S(=O)(=O)Oc2ccccc2/C=N/O)cc1	i	-6.9*	i	-5	i	i
CCOC(=O)CCN(C(=S)Nc1ccccc1)C1CCCCC1	.	.	i	.	.	.
Cc1ccccc1N(CC(=O)NC1CCCC1)C(=O)c1oc(C(C)(C)C)cc1C	i	-0.39	i	-9	i	i
COc1ccc2oc(C(=O)Nc3nccs3)c(C)c2c1	i	-0.78	i	-12	-7.9*	i
CN(c1ccccc1)S(=O)(=O)c1cccc(NC(=O)CSc2nccc(=O)[nH]2)c1	.	.	-9.8*	.	.	.
COCCOC(=O)/C(=C/c1ccc(OC(=O)c2ccccc2)cc1)C(C)=O	13*	-14*	i	-20	i	i
CCn1c(C)[n+](Cc2ccccc2)c2ccc(Cl)cc21	i	0	i	-12	i	i
CC(=O)Oc1ccc(-c2cc3c(OC(C)=O)cc(OC(C)=O)cc3oc2=O)cc1	i	2.3	i	0	i	i
N#Cc1cccc(CN2CCC(=O)N([C@H](CO)Cc3ccccc3)CC2)c1	i	0	i	-6	i	i
Cc1ccc(S(=O)(=O)Oc2ccccc2/C=N/NC(N)=S)cc1	i	-0.07	i	-7	i	i
Cc1c(NC(=O)C(C)OC(=O)c2cc(-c3cccc4ccccc34)nc3ccccc23)c(=O)n(-c2ccccc2)n1C (centres undefined)	i	-2.8	i	-18	i	6*
SMILES	KCNQ1 pot	Kir21 inh	KCNK3 inh	hERG protect	KCNK9 inh	KCNQ1 inh
O=C(Nc1ccc2c(c1)OCO2)N1CCN(c2ncc(C(F)(F)F)cc2Cl)CC1	i	-1.9	i	-10	i	i
CCOC(=O)c1sc(NC(=S)NC(=O)c2ccco2)nc1C	9*	1.3	i	8.9*	i	i
N#CC(c1cccc(Cl)c1)c1ccc2c(C(F)(F)F)cc(C(F)(F)F)nc2n1 (centres undefined)	76*	-1.4	i	-5	i	i
CCCc1cc2c(-c3ccccc3)cc(=O)oc2cc1OCc1ccc(C(=O)O)o1	9*	-0.42	i	-13	i	i
Cc1c(/C=N/NC(=O)c2cccs2)c2ccccc2n1Cc1ccccc1Cl	i	-0.18	-9.3*	-8	-7.7*	i
O=[N+]([O-])c1ccccc1Sc1nccn1Cc1ccccc1	i	-4.9*	i	-10	i	i
CCC(=O)Nc1cc(C(=O)OCC(=O)c2ccccc2)ccc1C	i	0.85	i	-7	i	i
Cc1cccc(N=Nc2ccc(O)c3ncccc23)c1	10*	-0.91	i	2	i	i
COc1ccc(CNS(=O)(=O)NCc2ccccc2)cc1	i	-0.04	i	-6	i	i
COCCNCCCOc1ccc(C(C)(C)c2ccccc2)cc1	i	-3.2	i	-6	i	i
Cc1ccc(SCC(=O)c2cc(C)c(O)c(C)c2)cc1	i	-0.04	i	-6	i	i
CCOC(=O)[C@@H]1[C@H]2COc3ccccc3[C@@H]2N2C(=O)N(c3ccccc3)C(=O)[C@@]12C	i	0.93	i	-6	i	i
COc1ccccc1N1CCN(C2CCCN(Cc3cccc(O)c3)C2)CC1 (centres undefined)	i	0.5	i	-7	i	i
CCOC(=O)C(=O)Nc1nc(-c2ccccc2)c(-c2ccccc2)o1	i	-0.25	i	-5	i	i
CCCN(CCC)S(=O)(=O)c1ccc(C(=O)OCCN2C(=O)c3cccc4c(N5CCOCC5)ccc(c34)C2=O)cc1	i	-12	i	-18	i	10*
CCCC(=O)NC(Nc1cc(C(F)(F)F)ccc1Cl)C(Cl)(Cl)Cl (centres undefined)	i	-2.3	i	-14	i	i
O=C(COC(=O)C1(c2cccc(F)c2)CCCC1)NCc1ccc2c(c1)OCO2	i	-4.2*	i	-9	i	i
O=S(=O)(c1ccc(SCc2cccc(Cl)c2)nc1)N1CCCC1	.	.	-9.5*	.	.	.
CC(=O)N(c1ccccc1C)C1CCCC1	i	0.25	i	-1	i	i
Cc1ccccc1C(=O)c1cccn1CC(=O)NCC(C)c1ccccc1 (centres undefined)	i	-6.4*	i	-8	i	i
